Screening results: PubChem BioAssay, Broad Institute
Ecoli rRNA inh – reduced GFP signal of wild-type E. coli, primary screen, bacterial rRNA inhibitor project, GFP/RFP fluorescence, OD600, single point; GFP signal change (wild-type ribosome), % (concentration not given with the values); 350,000 tested, 1.6% active; AID 720706, 2013; E. coli WT GFP vs humanized-ribosome RFP mutants, 24 h; hits give low values; DMSO median 0, no signal -100;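 active = significant combined selectivity score with lowered wild-type GFP, culture density cut under 30%, mutant RFP and density less affected; inactive = any of these conditions unmet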
RAD54 branch – inhibitors of human RAD54 branch migration, primary screen, biochemical, fluorescence, single point; DNA repair and recombination protein RAD54-like (Homo sapiens), Q92698; AID 602329, 2012; 360,000 tested, 0.14% active; RAD54 Holliday junction branch migration, FAM/BHQ fluorescence; inhibition, % at 10.4 µM;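 active = mean normalized replicate activity at least 40 and at least half of replicates scoring 40 or more; inconclusive = only one of the two criteria met; inactive = mean below 40 and under half of replicates reaching 40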;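 note: 0% = median of neutral control wells and 100% = median of positive control wells; inhibitors cause a drop in the FAM fluorescence signal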
Target sequence (Q92698 whole entry, looked up): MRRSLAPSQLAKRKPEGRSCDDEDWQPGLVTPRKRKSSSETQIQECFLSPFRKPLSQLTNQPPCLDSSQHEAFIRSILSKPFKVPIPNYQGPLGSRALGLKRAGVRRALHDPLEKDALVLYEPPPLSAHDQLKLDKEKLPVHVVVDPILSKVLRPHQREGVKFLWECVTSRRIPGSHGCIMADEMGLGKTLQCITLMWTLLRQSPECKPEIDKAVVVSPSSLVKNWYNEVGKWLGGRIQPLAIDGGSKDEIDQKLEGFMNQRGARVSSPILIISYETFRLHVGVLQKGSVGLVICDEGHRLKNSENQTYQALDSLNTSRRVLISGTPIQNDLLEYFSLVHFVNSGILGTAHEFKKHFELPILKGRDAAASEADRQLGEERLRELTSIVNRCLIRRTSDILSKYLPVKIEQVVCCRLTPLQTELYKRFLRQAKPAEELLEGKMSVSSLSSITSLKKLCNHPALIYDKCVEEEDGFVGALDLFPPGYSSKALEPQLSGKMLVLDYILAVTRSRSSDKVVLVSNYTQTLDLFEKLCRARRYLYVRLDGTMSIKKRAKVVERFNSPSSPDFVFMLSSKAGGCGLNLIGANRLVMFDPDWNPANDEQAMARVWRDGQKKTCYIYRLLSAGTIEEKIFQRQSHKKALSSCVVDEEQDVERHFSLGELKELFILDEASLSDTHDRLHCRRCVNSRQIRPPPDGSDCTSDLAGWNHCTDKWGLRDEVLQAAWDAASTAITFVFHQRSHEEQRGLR
E-sel inducer – E-selectin induction in HUVECs, primary screen, imaging, HUVEC, immunofluorescence imaging, single point. P16581. normalized: neutral wells 0, TNF-alpha wells 100. activation, % at 7.58 µM. 260,000 tested, 0.37% active;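 active = mean E-selectin-positive cell signal at least 10% of the positive control, reached in at least 60% of replicates, without over 20% cell loss; inconclusive = no rule given, readout overlaps actives, possibly toxicity-flagged; inactive = the rest, including those meeting only one limit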
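Assay system: HUVEC, human umbilical vein endothelial cells / Amount: 3,000 HUVEC/well / Controls: TNF-alpha positive control, DMSO neutral control / Compound dosing: single concentration / Medium: EGM-2 over gelatin coat / Evaluation: percent E-selectin-positive cells / Signal: immunofluorescence imaging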
RAD52 anneal inh – RAD52 DNA annealing inhibitors, primary screen, biochemical, FRET, single point, set 2. 360,000 tested, 0.46% active. recombinant RAD52 DNA annealing, FRET fluorescence. inhibition, % at 18.7 µM. DNA repair protein RAD52 homolog (Homo sapiens), P43351;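 active = every replicate showing at least 50% inhibition; inconclusive = mean inhibition at least 50% but not in every replicate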
Xi reactivation – activators of inactive X chromosome reactivation, primary screen, imaging, XiGFP fibroblasts, GFP high-content imaging, set 2; XiGFP mouse fibroblasts, % GFP-positive cells imaging, 3 d; cells co-treated with 5-aza-dC sensitizer; scaled so ellipticine positive control = 100%; activation, % at 7.58 µM; 360,000 tested, 0.055% active;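 active = mean normalized replicate activation at least 10% and every replicate at or above 10%; inconclusive = only one of the two criteria met; inactive = mean below 10% and not all replicates reach 10%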;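 note: 0% = median of on-plate neutral control wells and 100% = ellipticine 6 µM median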
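material = 68-5-11 XiGFP fibroblast line | medium = DMEM plus 5-aza-dC sensitizer | schedule = 3 days compound exposure | benchmarks = positive control ellipticine, 6 µM final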
PglD inh – C. jejuni PglD acetyltransferase inhibitors, primary screen, biochemical, DTNB colorimetric, single point. purified PglD enzyme, DTNB colorimetric CoA detection. inhibition, % at 12.5 µM. 360,000 tested, 0.098% active; in the data active = inhibition above about 16%, passing the limit was not always enough; inconclusive = no clear call, values can overlap the other calls
DNA binder FP – DNA-binding compounds via dye displacement, dose response, artefact control for RAD52 inhibitor project, biochemical, fluorescence polarization, cherry-pick; shares compounds with RAD52 anneal inh; Salmon sperm DNA/acridine orange FP displacement; AC50, µM; 1,000 tested, 8% active; AID 652128, 2013;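 active = fitted half-maximal concentration for signal loss at or below twice the highest dose tested, in every separate run, actives reach about 64 µM in these data; inconclusive = runs disagree, or flat partial signal loss, or poor fit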
The depositor's hits bear a star; i = inactive; ? = inconclusive; · = no result given; ! = not active in a repeat. Compounds with a hit are over-represented: about 2% of the library has one in this group of screens.

SMILES	Ecoli rRNA inh	RAD54 branch	E-sel inducer	RAD52 anneal inh	Xi reactivation	PglD inh	DNA binder FP
C[C@H](CO)N1C[C@H](C)[C@H](CN(C)C(=O)Cc2ccccc2)Oc2cc(C#CC3CCCC3)ccc2S1(=O)=O	2.9	-13.5	-0.2	8.6	-0.5	-2.1	·
C[C@H]1CN([C@@H](C)CO)S(=O)(=O)c2ccc(-c3cccc(C#N)c3)cc2O[C@H]1CN(C)C(=O)C1CC1	-8.0	2.7	-0.2	-2.9	4.1	0.0	·
C[C@H]1CN([C@@H](C)CO)C(=O)CCCn2cc(nn2)CO[C@@H]1CN(C)Cc1ccc(C(=O)O)cc1	1.7	·	0.0	-10.7	0.0	·	·
COc1ccc(C(=O)Nc2cccc(/C=C(\CCC(=O)O)c3nc4ccccc4s3)c2)cc1	-18.8	-4.3	3.7	-47.1	0.5	0.9	·
CCN1CCN(c2cc(C)c3cc(NC(=S)NCc4cccs4)ccc3n2)CC1	-6.5	36.9	·	50.3*	-0.7	-2.1	i
COc1cccc(-c2nc(N3CCN(C)CC3)c3ccccc3n2)c1O	-22.8*	·	·	87.1*	-0.2	·	?
COc1ccc2cc3cc(C(=O)NCCN4CCc5ccccc5C4)oc3nc2c1	·	30.8	·	·	·	-3.4	·
CN(Cc1cccc(F)c1)C(=O)CN1CCN(S(=O)(=O)c2ccc3c(c2)OCCCO3)CC1	-8.6	3.9	-0.3	-7.4	0.0	-3.8	·
Cn1nc(-c2ccc(Cl)cc2)c2cc(C(=O)NCC3CCCO3)sc21 (stereo unspecified)	-35.4	4.5	·	-8.2	0.0	2.3	·
COCC#Cc1ccc2c(c1)O[C@H](CN(C)C(=O)c1ccccc1)[C@H](C)CN([C@H](C)CO)S2(=O)=O	-0.8	-0.7	-0.1	-0.1	0.5	1.2	·
CCOC(=O)c1cc2c(c(-c3cccc(-c4cccc(OC)c4)c3)n1)[C@@H](CCO)N(S(=O)C(C)(C)C)C2 (stereo partly specified)	-6.1	-2.2	0.2	-11.3	-0.1	1.0	·
Cc1cc(C)c2c(N)c3cccc(C)c3nc2n1	-11.5	·	·	78.4*	1.2	·	32.2µM*
CCCC(=O)Nc1ccc(Cl)c(NC(=O)c2ccco2)c1	·	7.4	·	·	·	-5.1	·
CC(=O)Nc1cc(-c2cccc(C(=O)NCCN(C)C)c2)cn2c(-c3cccc(C(F)(F)F)c3)cnc12	-59.2	43.0	0.7	85.9*	0.6	5.5	i
CCN(CC)CCCN(C(=O)c1cccc(C)c1)c1nc(-c2ccc(OC)cc2)cs1	-45.5	18.7	0.5	57.8*	0.2	6.4	i
CN(C)CCc1cc2c(c3c1ccc1ccccc13)OCO2	-51.7	95.5*	2.0	99.9*	0.4	5.1	36.6µM*
CC(C)=N/N=C(/c1ccc([N+](=O)[O-])cc1)C12CN3CN(CN(C3)C1)C2	9.7	·	·	95.2*	0.1	·	i
Cc1ccc2nc(-c3ccc(NC(=S)NC4CC(C)(C)NC(C)(C)C4)cc3)sc2c1	-37.0	34.6	7.5	94.9*	-0.1	-1.7	i
COc1ccc(S(=O)(=O)Nc2ccc3c(c2)C(=O)N([C@H](C)CO)C[C@H](C)[C@H](CN(C)S(=O)(=O)c2cccs2)OCCCC[C@H](C)O3)cc1	-2.6	-7.0	·	0.6	0.0	-1.2	·
O=C(C[C@H]1CC[C@H](NC(=O)Nc2ccccc2)[C@@H](CO)O1)NCc1cccc(F)c1	0.7	-10.1	0.3	-20.1	0.1	-2.2	·
CC(=O)Nc1cccc(Oc2nc(NCCN(C)C)nc3ccsc23)c1	6.2	11.2	-0.7	89.5*	0.0	1.6	i
Nc1cc(N)cc(C(=O)c2ccccc2)c1	7.3	6.2	0.3	89.1*	0.0	-0.9	i
Nc1ccc(NC(=O)CCN2CCOCC2)cc1	24.2	3.4	1.4	59.6*	0.3	3.8	i
CN1CCc2cccc3c2[C@H]1Cc1ccc(O)c(O)c1-3	-4.6	32.1	-0.3	90.3*!	9.4	3.4	i
O=C(Nc1ccc(Cl)cc1)c1cc(S(=O)(=O)N2CCOCC2)cs1	·	12.7	·	·	·	-3.2	·
SMILES	Ecoli rRNA inh	RAD54 branch	E-sel inducer	RAD52 anneal inh	Xi reactivation	PglD inh	DNA binder FP
C[C@@H]1CN([C@H](C)CO)C(=O)c2cccc(NS(=O)(=O)c3cccs3)c2O[C@@H]1CN(C)C(=O)Nc1ccc2c(c1)OCO2	-1.6	6.1	1.8	15.3	0.0	5.8	·
Cc1nc2cc(Oc3nc(NCCN(C)C)nc4ccsc34)ccc2s1	7.0	22.6	0.3	78.0*	0.1	-3.4	i
CCOC(=O)c1c(C)n(CC(O)CN(C)C)c2cc(Br)c(OC)cc12 (stereo unspecified)	12.1	·	-1.4	84.6*	0.0	·	i
CN1CCN(c2nc3cc(C(F)(F)F)ccc3n3cccc23)CC1	·	40.4	0.8	66.5*	-0.1	-2.1	i
CN(C)CCCN(C(=O)c1ccco1)c1nc2ccc(Cl)cc2s1	-18.6	22.9	0.0	37.7	0.1	-3.1	·
CN1C(=O)c2cc(NC(=O)NCc3ccccc3)ccc2OC[C@H]2O[C@H](CC(=O)O)CC[C@@H]21	0.8	-4.6	0.0	-6.1	0.1	2.1	·
CCOC(=O)C1=C(C(=O)OCC)C2N(Cc3ccc(Br)cc3)c3ccccc3[C@@]23C[C@@H](C(=O)OC)N(S(=O)(=O)c2cccs2)C3=N1 (stereo partly specified)	9.8	·	0.0	1.1	0.2	·	·
O=[N+]([O-])c1ccc(N=Nc2ccc(O)cc2O)cc1	·	-8.1	·	·	·	-1.4	·
CCn1cc(C(=O)OCC(=O)c2cc(C)n(-c3cccc(C(F)(F)F)c3)c2C)c(=O)c2ccc(C)nc21	·	-1.6	·	·	·	2.8	·
O=C(CCn1nc(-c2ccc(Cl)cc2)ccc1=O)NCCCN1CCCCCC1	0.1	-17.9	·	63.0*	·	0.6	i
CC1CCN(CC(=O)Nc2ccc(N3CCCCCC3)cc2)CC1	2.2	·	·	75.0*	0.2	·	i
C[n+]1ccccc1COc1ccc(C(C)(C)C)cc1	10.2	·	·	99.4*	0.0	·	i
CN(C)CCNc1nc(Oc2cccc(F)c2)c2sccc2n1	5.8	-3.5	-0.2	58.2*	0.1	-1.4	i
O=c1c2c(-c3ccccc3)csc2nc2c3ccccc3c(NCCN3CCOCC3)nn12	-55.6	·	2.3	87.1*	-0.2	·	i
